Measured values from PMC6520168 (ACS chemical neuroscience, 2019).
Entries after “also recorded” stand apart in the source; their conditions may differ. Like-named read-outs stand apart in the source and are kept apart here.

Experiments:
MOR [1] = molecular target: T1, MOR (Mus musculus, UniProt P42866); settings: 24 h pretreatment; values previously published; cited from earlier work
MOR [2] = molecular target: T1, MOR; type: cell-based; settings: 24 h pretreatment
MOR in rat thalamus = settings: cited from earlier work
MOR [3] = molecular target: T1, MOR; type: cell-based
mice = settings: cited from earlier work
MOR in mouse thalamus = MOR in mouse thalamus (Mus musculus, UniProt P42866); assay: [35S]-GTPγS functional assay in mouse thalamus membranes; type: biochemical
Sequence of MOR in mouse thalamus (P42866 whole entry): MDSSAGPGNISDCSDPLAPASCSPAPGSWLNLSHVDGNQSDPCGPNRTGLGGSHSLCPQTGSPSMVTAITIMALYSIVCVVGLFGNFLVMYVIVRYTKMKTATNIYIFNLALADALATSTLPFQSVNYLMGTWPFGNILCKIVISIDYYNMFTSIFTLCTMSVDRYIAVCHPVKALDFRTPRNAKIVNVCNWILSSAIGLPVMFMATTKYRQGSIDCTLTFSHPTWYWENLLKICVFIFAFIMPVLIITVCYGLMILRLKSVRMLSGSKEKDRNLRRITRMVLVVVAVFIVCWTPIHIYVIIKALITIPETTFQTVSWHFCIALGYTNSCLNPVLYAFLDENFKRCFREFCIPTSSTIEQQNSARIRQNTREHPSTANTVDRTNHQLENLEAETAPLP

μ opioid receptor (MOR) = μ opioid receptor (MOR) (Mus musculus, UniProt P42866); assay: [35S]-GTPγS functional assay in mMOR-CHO cell membranes; type: biochemical
Sequence of μ opioid receptor (MOR) (P42866 whole entry): as above

κ opioid receptor (KOR) = κ opioid receptor (KOR) (Mus musculus, UniProt P33534); assay: [35S]-GTPγS functional assay in mKOR-CHO cells; type: biochemical
Sequence of κ opioid receptor (KOR) (P33534 whole entry): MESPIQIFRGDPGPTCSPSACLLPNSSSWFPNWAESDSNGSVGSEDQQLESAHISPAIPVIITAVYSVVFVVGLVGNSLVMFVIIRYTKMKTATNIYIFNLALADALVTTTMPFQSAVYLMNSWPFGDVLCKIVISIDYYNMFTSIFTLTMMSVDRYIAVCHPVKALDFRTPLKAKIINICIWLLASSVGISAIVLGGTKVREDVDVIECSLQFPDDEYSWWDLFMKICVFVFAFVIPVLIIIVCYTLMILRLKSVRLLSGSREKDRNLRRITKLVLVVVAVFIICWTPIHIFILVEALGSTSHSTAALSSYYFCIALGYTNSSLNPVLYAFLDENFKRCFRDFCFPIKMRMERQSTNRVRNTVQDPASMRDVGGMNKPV

δ opioid receptor (DOR) = δ opioid receptor (DOR) (Mus musculus, UniProt P32300); assay: [35S]-GTPγS functional assay in mDOR-CHO cells; type: biochemical
Sequence of δ opioid receptor (DOR) (P32300 whole entry): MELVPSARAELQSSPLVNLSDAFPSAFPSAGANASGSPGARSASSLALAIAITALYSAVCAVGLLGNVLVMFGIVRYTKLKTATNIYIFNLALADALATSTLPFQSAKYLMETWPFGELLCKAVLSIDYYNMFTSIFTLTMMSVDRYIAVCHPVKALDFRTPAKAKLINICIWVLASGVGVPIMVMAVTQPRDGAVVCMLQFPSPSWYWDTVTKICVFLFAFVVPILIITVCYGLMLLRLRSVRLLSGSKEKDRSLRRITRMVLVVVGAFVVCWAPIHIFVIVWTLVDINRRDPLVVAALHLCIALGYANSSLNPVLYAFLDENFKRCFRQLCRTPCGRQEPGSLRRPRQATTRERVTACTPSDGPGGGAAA

human NOP receptor = human NOP receptor (Homo sapiens, UniProt P41146); assay: [3H]nociceptin NOP receptor binding assay; settings: 3 μM test ligand
Sequence of human NOP receptor (P41146 whole entry): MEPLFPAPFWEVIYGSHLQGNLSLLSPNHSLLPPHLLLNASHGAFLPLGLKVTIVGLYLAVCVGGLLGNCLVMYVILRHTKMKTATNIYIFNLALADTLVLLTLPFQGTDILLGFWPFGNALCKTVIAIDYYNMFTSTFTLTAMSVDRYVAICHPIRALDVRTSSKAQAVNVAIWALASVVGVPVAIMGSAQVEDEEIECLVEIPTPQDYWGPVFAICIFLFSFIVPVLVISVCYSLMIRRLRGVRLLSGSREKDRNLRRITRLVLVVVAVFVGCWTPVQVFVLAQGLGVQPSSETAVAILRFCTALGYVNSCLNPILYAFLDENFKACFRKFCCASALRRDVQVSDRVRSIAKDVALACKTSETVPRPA
How it was run: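 Membranes came from CHO cells stably expressing human NOP receptor (~5 pmol/mg protein), lysed hypotonically in Tris/EDTA/PMSF (pH 7.4). Binding used 20 μg protein with 0.2 nM [3H]nociceptin in 50 mM Tris-HCl, 0.1% BSA, pH 7.4, with or without 3 μM test compound. Percent inhibition = 100% − (binding with compound − nonspecific)/(total − nonspecific) × 100%.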

morphine-pelleted mice = assay: Withdrawal assay in chronic morphine-pelleted mice; type: in vivo, mouse
DOR = settings: read-out: DOR Ki; cited from earlier work
hMOR = hMOR (Homo sapiens, UniProt P35372); assay: Ca2+ flux assay in Gαqi5 transfected hMOR-CHO cells; type: cell-based; settings: agonism study
Sequence of hMOR (P35372 whole entry): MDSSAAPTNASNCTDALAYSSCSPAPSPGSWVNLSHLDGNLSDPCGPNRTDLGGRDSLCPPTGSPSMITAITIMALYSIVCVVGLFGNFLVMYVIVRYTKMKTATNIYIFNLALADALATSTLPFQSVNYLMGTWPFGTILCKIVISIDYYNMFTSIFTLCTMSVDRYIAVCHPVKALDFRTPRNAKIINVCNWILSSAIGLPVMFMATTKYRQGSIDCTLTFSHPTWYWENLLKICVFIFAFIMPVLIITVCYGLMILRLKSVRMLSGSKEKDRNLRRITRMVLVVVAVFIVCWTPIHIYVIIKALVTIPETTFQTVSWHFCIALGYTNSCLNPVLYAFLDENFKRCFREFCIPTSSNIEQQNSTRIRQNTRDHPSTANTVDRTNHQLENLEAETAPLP

[4] = 1 mg/kg s.c., morphine-pelleted mice
[5] = 50 mg/kg s.c., morphine-pelleted mice

T1 sequence (P42866 whole entry): as the sequence (P42866 whole entry) above

Question: Which “Bmax (pmol/mg) of [3H]naloxone saturation binding after pretreatment” value (“Bmax (pmol/mg)” below) (MOR [1]) does the source give for `C[C@@H](NC(=O)[C@@H](N)Cc1ccc(O)cc1)C(=O)NCC(=O)N(C)[C@@H](Cc1ccccc1)C(=O)NCCO` [DAMGO, [D-Ala^2, N-MePhe^4, Gly-ol]-enkephalin, reference compound] here?
Answer: The value was 1.49 ± 0.12 pmol/mg.

Question: And the “Reduction in receptor density (Bmax)” value (MOR [2]; versus vehicle)?
Answer: Its value is ~50%.

Question: With `O=C1CC[C@@]2(O)[C@H]3Cc4ccc(O)c5c4[C@@]2(CCN3CC2CC2)[C@H]1O5` [NTX, naltrexone] as the compound, how does the “Functional character in the rat thalamus” value (MOR in rat thalamus) read?
Answer: The value was “pure antagonists”.

Question: With `Oc1ccc2c3c1O[C@H]1[C@@H](O)CC[C@@]4(O)[C@@H](C2)N(CC2CCC2)CC[C@]314` [nalbuphine] as the compound, how does the “Functional character in the rat thalamus” value (MOR in rat thalamus) read?
Answer: Its value is “pure antagonists”.

Question: With `O=C(N[C@H]1CC[C@@]2(O)[C@H]3Cc4ccc(O)c5c4[C@@]2(CCN3CC2CC2)[C@H]1O5)c1cc2ccccc2cn1` [NAQ, 17-cyclopropyl-methyl-3,14β-dihydroxy-4,5α-epoxy-6α-(isoquinoline-3-carboxamido)morphinan] as the compound, how does the “Bmax (pmol/mg)” value (MOR [1]) read?
Answer: Its value is 3.75 ± 0.34 pmol/mg.

Question: And the “Change of DAMGO EC50 value after ligand pretreatment (desensitization)” value (MOR [3])?
Answer: Its value is “did not produce a significant change”.

Question: And the “Apparent increase in [3H]naloxone KD value after treatment” value (MOR [2]; versus vehicle)?
Answer: Its value is 3.5–4 fold.

Question: With `O=C(N[C@H]1CC[C@@]2(O)[C@H]3Cc4ccc(O)c5c4[C@@]2(CCN3CC2CC2)[C@H]1O5)c1cccc2cc[nH]c12` [NAN, 17-cyclopropylmethyl-3,14β-dihydroxy-4,5α-epoxy-6α-(indole-7-carboxamido)morphinan] as the compound, how does the “Antinociception in the tail-flick assay” value (mice) read?
Answer: The value was “did not produce antinociception”.

Question: And the “Antagonism of the antinociceptive activity of morphine” value (mice; mice, warm water tail immersion assay)?
Answer: Its value is “almost completely antagonized”.

Question: And the “MOR stimulation compared to other ligands” value (MOR in mouse thalamus)?
Answer: Its value is “low MOR stimulation that was significantly less than DAMGO and similar to NAQ and nalbuphine”.

Question: And the “Effect on the DAMGO Emax value” (μ opioid receptor (MOR); 5 nM coincubation, mMOR-CHO cells and thalamus)?
Answer: The value was “did not have any effect on the DAMGO Emax value”.

Question: And the “MOR stimulation compared to other ligands” value (μ opioid receptor (MOR); mMOR-CHO cells)?
Answer: The value was “low MOR stimulation that was significantly less than DAMGO and similar to NAQ and nalbuphine”.

Question: What about the Emax (μ opioid receptor (MOR); read-out: Emax (% DAMGO)) of the same compound?
Answer: The Emax was 25.5 ± 1.58%.

Question: What about the EC50 (κ opioid receptor (KOR); KOR EC50 (nM), mKOR-CHO) of the same compound?
Answer: The EC50 was 17.8 ± 3.24 nM.

Question: What about the Emax (κ opioid receptor (KOR); read-out: KOR Emax (% max of U50,488H), mKOR-CHO, relative to 5 μM U50,488H) of the same compound?
Answer: The Emax was ~74%.

Question: What about the EC50 (δ opioid receptor (DOR); DOR EC50 (nM), mDOR-CHO) of the same compound?
Answer: Its EC50 is 22.8 ± 3.95 nM.

Question: And the Emax (δ opioid receptor (DOR); read-out: DOR Emax (% max of SNC80), mDOR-CHO, relative to 5 μM SNC80)?
Answer: The Emax was ~27%.

Question: And the “Inhibition of [3H]-nociceptin binding to the NOP receptor” value (human NOP receptor)?
Answer: The value was “did not inhibit binding; also recorded: did not show NOP binding”.

Question: What about the “Bmax (pmol/mg)” value (MOR [2]; 1 μM) of the same compound?
Answer: The value was 3.92 ± 0.20 pmol/mg.

Question: What about the “Escape jumps versus 1 mg/kg NTX” value (morphine-pelleted mice; [4]) of the same compound?
Answer: Its value is “significantly less”.

Question: And the “Wet-dog shakes versus 1 mg/kg NTX” value (morphine-pelleted mice; [4])?
Answer: Its value is “significantly less”.

Question: And the “Escape jumps versus 1 mg/kg NTX” value (morphine-pelleted mice; 10 mg/kg s.c., morphine-pelleted mice)?
Answer: Its value is “not significantly different”.

Question: And the “Escape jumps versus 1 mg/kg NTX” value (morphine-pelleted mice; [5])?
Answer: Its value is “not significantly different”.

Question: What about the “Paw tremors versus 1 mg/kg NTX” value (morphine-pelleted mice; [5]) of the same compound?
Answer: Its value is “significantly less”.

Question: And the “Wet-dog shakes versus 1 mg/kg NTX” value (morphine-pelleted mice; [5])?
Answer: Its value is “significantly less”.

Question: What about the “Withdrawal signs in placebo-pelleted mice” value (morphine-pelleted mice; 50 mg/kg s.c., placebo-pelleted mice, 20 min observation) of the same compound?
Answer: The value was “did not induce any significant withdrawal signs”.

Question: And the Ki (DOR)?
Answer: Its Ki is 0.0137 ± 0.00139 µM.

Question: And the “Agonism in Ca2+ flux assay” value (hMOR)?
Answer: The value was “no apparent agonism”.
